Measurements as given in ChEMBL document CHEMBL1138747, “Synthesis and structure--activity relationship in a class of indolebutylpiperazines as dual 5-HT(1A) receptor agonists and serotonin reuptake inhibitors” (J Med Chem, 2004).

Assays:
[1] = target: D(2) dopamine receptor (Rattus norvegicus, UniProt P61169); assay: Displacement of [3H]spiperone from dopamine D2 receptor of rat striatal membranes; assay type: cell membranes, Membrane
Summary of the method: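 IC50 from 5–10 compound concentrations, each in triplicate, taken as the concentration (nM) giving 50% inhibition of specific radioligand binding.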

[2] = target: Sodium-dependent serotonin transporter (Rattus norvegicus, UniProt P31652); assay: Inhibition of [3H]5-HT re-uptake in rat synaptosomes; assay type: subcellular, Brain
Sequence of Sodium-dependent serotonin transporter (P31652 whole entry): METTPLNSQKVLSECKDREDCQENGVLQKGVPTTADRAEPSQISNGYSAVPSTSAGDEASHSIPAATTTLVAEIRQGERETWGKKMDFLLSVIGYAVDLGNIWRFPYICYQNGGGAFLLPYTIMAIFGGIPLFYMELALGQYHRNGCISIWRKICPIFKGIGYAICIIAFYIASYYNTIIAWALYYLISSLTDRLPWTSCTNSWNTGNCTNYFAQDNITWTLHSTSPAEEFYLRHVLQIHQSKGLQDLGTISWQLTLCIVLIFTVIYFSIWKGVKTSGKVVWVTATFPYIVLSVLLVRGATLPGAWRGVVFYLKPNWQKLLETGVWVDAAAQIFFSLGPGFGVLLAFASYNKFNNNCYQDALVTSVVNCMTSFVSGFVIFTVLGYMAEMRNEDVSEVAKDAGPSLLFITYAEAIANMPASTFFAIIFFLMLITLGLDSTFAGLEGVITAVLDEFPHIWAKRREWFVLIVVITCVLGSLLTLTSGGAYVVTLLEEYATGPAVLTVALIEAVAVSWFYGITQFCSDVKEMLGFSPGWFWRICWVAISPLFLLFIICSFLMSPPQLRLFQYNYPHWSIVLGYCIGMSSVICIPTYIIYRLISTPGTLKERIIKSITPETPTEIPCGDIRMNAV

[3] = target: T1, 5-hydroxytryptamine receptor 1A (Rattus norvegicus, UniProt P19327); assay: Inhibition of 8-OH DPAT binding to rat hydroxytryptamine 1A receptor
T1 sequence (P19327 whole entry): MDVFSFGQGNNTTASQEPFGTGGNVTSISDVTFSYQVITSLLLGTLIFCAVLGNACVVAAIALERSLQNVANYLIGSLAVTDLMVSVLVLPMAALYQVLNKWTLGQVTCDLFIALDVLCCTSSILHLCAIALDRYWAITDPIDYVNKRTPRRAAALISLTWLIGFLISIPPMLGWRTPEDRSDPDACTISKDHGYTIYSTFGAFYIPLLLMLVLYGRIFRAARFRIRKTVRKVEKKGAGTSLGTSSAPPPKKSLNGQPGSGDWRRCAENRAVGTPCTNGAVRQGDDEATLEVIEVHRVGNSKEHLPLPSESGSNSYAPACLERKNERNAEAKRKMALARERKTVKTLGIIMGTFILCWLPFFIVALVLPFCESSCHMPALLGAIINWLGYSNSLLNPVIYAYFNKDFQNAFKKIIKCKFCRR

[4] = system: Rattus norvegicus; assay: Dose required to inhibit ultrasonic vocalisation on peroral administered; assay type: functional; conditions: po, read-out: ID50 (the source's name)
Summary of the method: (§1)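 Rat ultrasonic vocalization test. In a priming session, up to 10 grid-floor shocks were given (1.8 mA, 0.3 s, 20 s apart). Rats not vocalizing on three consecutive trials were excluded. Next day, rats were tested 2 h after dosing: five shocks, then vocalization duration recorded over 3 min. ID50 (dose for half-maximal inhibition) came from dose–response curves.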

[5] = system: Rattus norvegicus; assay: Dose required to inhibit ultrasonic vocalisation on subcutaneous administered; assay type: functional; conditions: sc, read-out: ID50 (the source's name); summary of the method: as §1

Sequence of D(2) dopamine receptor (P61169 whole entry): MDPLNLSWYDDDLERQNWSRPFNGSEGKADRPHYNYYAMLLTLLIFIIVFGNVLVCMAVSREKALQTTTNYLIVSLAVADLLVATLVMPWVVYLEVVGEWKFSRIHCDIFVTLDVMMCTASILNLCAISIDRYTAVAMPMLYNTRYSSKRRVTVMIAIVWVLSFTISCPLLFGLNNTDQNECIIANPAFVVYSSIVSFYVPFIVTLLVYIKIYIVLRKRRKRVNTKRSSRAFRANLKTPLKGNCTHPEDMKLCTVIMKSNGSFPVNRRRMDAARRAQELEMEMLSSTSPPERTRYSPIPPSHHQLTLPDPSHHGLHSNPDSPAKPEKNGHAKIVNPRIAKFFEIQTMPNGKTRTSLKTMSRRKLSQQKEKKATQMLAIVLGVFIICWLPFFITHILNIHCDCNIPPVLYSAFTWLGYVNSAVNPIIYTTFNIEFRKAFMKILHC

IC50 [1] [nM]	IC50 [2] [nM]	IC50 [3] [nM]	SMILES	ED50 [4] [mg/kg]	ED50 [5] [mg/kg]
220	5.5	3.3	N#Cc1ccc2[nH]cc(CCCCN3CCN(c4ccc5occc5c4C(N)=O)CC3)c2c1	–	–
–	6.8	30	COc1ccc(Cl)cc1N1CCN(CCCCc2c[nH]c3ccc(C#N)cc23)CC1	–	–
77	0.5	0.2	Oc1ccc2[nH]cc(CCCCN3CCN(c4ccc5c(c4)OCCO5)CC3)c2c1	–	–
140	2	14	N#Cc1ccc2[nH]cc(CCCCN3CCN(c4ccc5[nH]c(C(N)=O)cc5c4)CC3)c2c1	–	–
13	1	4	N#Cc1ccc2[nH]cc(CCCCN3CCN(c4ccc5c(c4)CCO5)CC3)c2c1	–	–
–	2	12	N#Cc1ccc2[nH]cc(CCCCN3CCN(c4ccc(C#N)c(C#N)c4)CC3)c2c1	–	–
39	2.6	1.9	N#Cc1ccc2[nH]cc(CCCCN3CCN(c4cccc5cc(C(N)=O)oc45)CC3)c2c1	–	–
> 100	2	40	N#Cc1ccc(N2CCN(CCCCc3c[nH]c4ccc(F)cc34)CC2)cc1	–	–
< 100	1	0.7	O=Cc1ccc2[nH]cc(CCCCN3CCN(c4ccc5c(c4)OCCO5)CC3)c2c1	–	–
4.2	1	–	N#Cc1ccc2[nH]cc(CCCCN3CCN(c4ccc(F)cc4)CC3)c2c1	7	3
1400	3.1	3.2	N#Cc1ccc2[nH]cc(CCCCN3CCN(c4ccc5c(c4)CC(C(N)=O)O5)CC3)c2c1 (centres undefined)	–	–
3.8	1	400	N#Cc1ccc2[nH]cc(CCCCN3CCN(c4ccccc4)CC3)c2c1	–	–
46	0.5	1	COc1ccc(N2CCN(CCCCc3c[nH]c4ccc(C#N)cc34)CC2)cc1	–	–
–	100	–	COc1ccc2[nH]cc(CCCCN3CCN(c4ccc5c(c4)OCCO5)CC3)c2c1	–	–
–	3.4	14	COc1cc(N2CCN(CCCCc3c[nH]c4ccc(C#N)cc34)CC2)ccc1C#N	–	–
1.4	3.9	5.6	COc1cccc(N2CCN(CCCCc3c[nH]c4ccc(C#N)cc34)CC2)c1C#N	–	–
6	4.1	8	COc1cc(C#N)ccc1N1CCN(CCCCc2c[nH]c3ccc(C#N)cc23)CC1	–	–
31	3.1	2	N#Cc1ccc2[nH]cc(CCCCN3CCN(c4ccc5nsnc5c4)CC3)c2c1	–	3
–	60	–	NC(=O)c1ccc2[nH]cc(CCCCN3CCN(c4ccc5c(c4)OCCO5)CC3)c2c1	–	–
43	0.8	400	N#Cc1ccc2[nH]cc(CCCCN3CCN(c4ccc(O)c(C#N)c4)CC3)c2c1	–	–
< 100	50	0.6	COC(=O)c1ccc2[nH]cc(CCCCN3CCN(c4ccc5c(c4)OCCO5)CC3)c2c1	–	–

IC50 [1] [nM]	IC50 [2] [nM]	IC50 [3] [nM]	SMILES	ED50 [4] [mg/kg]	ED50 [5] [mg/kg]
> 100	3	5	N#Cc1cc2cc(N3CCN(CCCCc4c[nH]c5ccc(F)cc45)CC3)ccc2o1	–	–
> 100	–	4	O=C(O)c1ccc2[nH]cc(CCCCN3CCN(c4ccc5c(c4)OCCO5)CC3)c2c1	–	–
5.7	2.4	1.6	N#Cc1ccc2[nH]cc(CCCCN3CCN(c4ccc5[nH]ccc5c4)CC3)c2c1	–	–
–	0.3	3.1	N#Cc1ccc2[nH]cc(CCCCN3CCN(c4ccc5sc(C(N)=O)cc5c4)CC3)c2c1	–	–
255	1.3	1.1	N#Cc1ccc(N2CCN(CCCCc3c[nH]c4ccc(C#N)cc34)CC2)cc1	14	–
> 630	1	0.4	N#Cc1ccc2[nH]cc(CCCCN3CCN(c4ccc5oc(C#N)cc5c4)CC3)c2c1	–	–
8	3.9	8.7	N#Cc1ccc2[nH]cc(CCCCN3CCN(c4ccc5occc5c4)CC3)c2c1	–	–
> 270	0.6	118	N#Cc1ccc2[nH]cc(CCCCN3CCN(c4ccc(C(N)=O)cc4)CC3)c2c1	–	–
40	0.3	60	COc1ccc(N2CCN(CCCCc3c[nH]c4ccc(C#N)cc34)CC2)cc1OC	–	–
0.7	3	1	COc1ccccc1N1CCN(CCCCc2c[nH]c3ccc(C#N)cc23)CC1	–	–
6.6	8.5	1.4	N#Cc1ccc2[nH]cc(CCCCN3CCN(c4cccc5oc(C(N)=O)cc45)CC3)c2c1	–	–
47	16	6.4	N#Cc1ccc2[nH]cc(CCCCN3CCN(c4ccccc4C(N)=O)CC3)c2c1	–	–
< 42	0.9	5	N#Cc1ccc2[nH]cc(CCCCN3CCN(c4ccc5c(c4)CCCO5)CC3)c2c1	–	–
28	3.2	2	CCOCCOCCOc1cccc(N2CCN(CCCCc3c[nH]c4ccc(C#N)cc34)CC2)c1C#N	–	–
–	5.4	36	N#Cc1ccc2[nH]cc(CCCCN3CCN(c4cc(F)c(C#N)c(F)c4)CC3)c2c1	–	–
1.4	1.5	1	N#Cc1ccc2[nH]cc(CCCCN3CCN(c4cccc5nsnc45)CC3)c2c1	–	–
< 100	2	40	N#Cc1ccc2[nH]cc(CCCCN3CCN(c4c(C#N)cccc4C#N)CC3)c2c1	–	–
740	0.7	0.1	N#Cc1ccc2[nH]cc(CCCCN3CCN(c4ccc5oc(=O)ccc5c4)CC3)c2c1	4	0.5
35	0.5	6	N#Cc1ccc2[nH]cc(CCCCN3CCN(c4ccc(O)cc4)CC3)c2c1	–	–
> 100	0.9	0.7	O=c1ccc2cc(N3CCN(CCCCc4c[nH]c5ccc(F)cc45)CC3)ccc2o1	–	–
9.4	5	0.4	O/N=C/c1ccc2[nH]cc(CCCCN3CCN(c4ccc5c(c4)OCCO5)CC3)c2c1	–	–

SMILES	IC50 [1] [nM]	IC50 [2] [nM]	IC50 [3] [nM]	ED50 [4] [mg/kg]	ED50 [5] [mg/kg]
Clc1ccc2[nH]cc(CCCCN3CCN(c4ccc5c(c4)OCCO5)CC3)c2c1	> 100	20	40	–	–
Fc1ccc2[nH]cc(CCCCN3CCN(c4ccc5c(c4)OCCO5)CC3)c2c1	130	1	5	–	–
NC(=O)c1cc2cc(N3CCN(CCCCc4c[nH]c5ccc(F)cc45)CC3)ccc2o1	> 100	0.3	3	–	–
N#Cc1ccc2[nH]cc(CCCCN3CCN(c4ccc5c(c4)OCCO5)CC3)c2c1	5.6	0.4	1	–	–
Fc1ccc2[nH]cc(CCCCN3CCN(c4ccc5c(c4)OCO5)CC3)c2c1	< 100	1	4	–	–
c1ccc2c(CCCCN3CCN(c4ccc5c(c4)OCCO5)CC3)c[nH]c2c1	> 100	10	8	–	–
N#Cc1ccc2[nH]cc(CCCCN3CCN(c4ccc5c(c4)OCO5)CC3)c2c1	4.9	0.6	0.7	4	1
